Results filed as inconclusive are left out.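 How the source made its calls, unless noted: active means cell viability at or below a set limit in both duplicate runs, the limit being the all-compound median minus 4 SD (cut at about 23% in these data, passing the limit was not always enough); inconclusive means no clear call, values can overlap the other calls; inactive means the rest.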
How the values were obtained:
[1] = S. cerevisiae growth inhibition in permissive medium (OD615), pilot counter-assay for S. cerevisiae lifespan shortening project, permissive growth control (AID 705;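 active means growth inhibition above 25% in both replicates, a cutoff set 3 SD above the mean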); conditions: OD615, 24 h, at 10 µM, hits give high values
Procedure, shortened: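 System: S. cerevisiae with engineered DeaD lifespan system. Medium: SC raffinose/galactose permissive medium. Doses: single compound dose of 10 µM, 0.25% DMSO final. Schedule: 24 h exposure, 30 °C. Measured by: OD615 turbidity read. Read-out: growth inhibition.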

[2] = S. cerevisiae growth inhibition in restrictive medium, OD615, pilot screen, restrictive growth control, yeast lifespan reduction project (AID 706;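 active means growth inhibition above a set limit, 3 SD over mean compound inhibition, in both replicates, cut at about 43% in these data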;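 further: modified DeaD lifespan yeast strain shifted to restrictive glucose medium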); conditions: OD615, 48 h, at 10 µM, hits give high values
Procedure, shortened: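 Assay system – genetically modified Saccharomyces cerevisiae, DeaD replicative lifespan assay strain · Medium – CSMM-D glucose medium · Doses – 10 µM compound, 0.25% DMSO · Times – 4 h pre-incubation, 48 h exposure at 30 °C · Signal – optical density at 615 nm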

[3] = doxorubicin toxicity protection in MRP-1 cells – H69AR cells, CellTiter-Glo, duplicate, MRP-1 activator project, pilot screen (AID 807;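 active means viability increase at or above a cutoff of the median across tested compounds plus 3 SD, cut at about 8.5% in these data, passing the limit was not always enough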;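 further: compound pretreatment 18-22 h then 72 h combined with doxorubicin; 0% = doxorubicin alone and 100% = vehicle without doxorubicin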); conditions: H69AR viability with doxorubicin, CellTiter-Glo luminescence; at 10 µM; hits give high values
[4] = viability of HCT116 without oncogenic beta-catenin – human colon tumor cells, pilot screen (AID 823); conditions: HCT116 beta-catenin knockout viability, CellTiter-Glo, 60 h; at 10 µM; hits give low values;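 further: 0% = wells killed by 20 µM Hyamine and 100% = untreated DMSO cell wells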
[5] = viability of PTEN-null HCT116 cells – cell-based, HCT116 clonal line, CellTiter-Glo, pilot screen (AID 824;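 active means viability at or below 27.92% in each of two runs, the all-compound median minus 4 SD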;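 further: 0% = 20 µM Hyamine control and 100% = vehicle cell control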); conditions: HCT116 PTEN-deleted viability, 60 h, at 10 µM, hits give low values
[6] = RAM pathway blockade in budding yeast – dse1pr::URA3 reporter, 5-FOA selection, pilot screen (AID 869;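 active means inhibition over a set limit, the all-compound mean plus 3 SD, in both replicate runs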;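 further: 0% = DMSO wells with no growth and 100% = 10 µM 1-NA-PP1 with full growth; RAM network block rescues cells from 5-FOA so hits raise OD615 growth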); conditions: S. cerevisiae dse1pr::URA3 5-FOA growth, OD615, 2 d; at 10 µM; hits give high values; strain carries analog-sensitive mutant Cbk1 kinase
[7] = RAM signaling pathway blockade in yeast – S. cerevisiae, Pdr1DBD-CYC8 efflux-inhibited sensitized strain, primary screen (AID 1298;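 active means RAM network inhibition above 8.4% in each of two replicates, 3 SD over the compound average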;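 further: 0% = DMSO untreated cells without growth and 100% = 10 µM 1-NA-PP1 full growth; higher means more yeast growth rescued from 5-FOA killing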); conditions: S. cerevisiae cbk1-as DSE1-URA3 strain, 5-FOA growth OD615, 2 d; at 50 µM; hits give high values

Cc1ccc(S(=O)(=O)NCCCN2CCOCC2)c(C)c1
inactive: growth inhibition [1] -5.02% | growth inhibition [2] -7.8% | viability increase [3] -1.19% | viability [4] 96.8% | viability [5] 95.5% | inhibition [6] 2.29% | RAM network inhibition [7] 5.89%

Cc1ccc(S(=O)(=O)N2CCCC2C(=O)Nc2nc3ccccc3s2)cc1 (stereo not drawn)
inactive: growth inhibition [1] -4.55% | growth inhibition [2] -5.41% | viability increase [3] -3.97% | viability [4] 79.7% | viability [5] 80.7% | inhibition [6] 2.12% | RAM network inhibition [7] 4.05%

O=C1c2ccccc2C(=O)N1CCCc1nc2ccccc2c(=O)n1-c1cccnc1
inactive: growth inhibition [1] -1.63% | growth inhibition [2] 7.23% | viability increase [3] -3.29% | viability [4] 93.1% | viability [5] 90.8% | inhibition [6] 2.07% | RAM network inhibition [7] 2.78%

O=C(Cn1c(=O)oc2ccccc21)N1CCN(c2ccc(N3CCOCC3)nn2)CC1
inactive: growth inhibition [1] -0.78% | growth inhibition [2] -14% | viability increase [3] -2.65% | viability [4] 101% | viability [5] 101% | inhibition [6] 1.31% | RAM network inhibition [7] 2.63%

CCOc1ccc(C2C(C(=O)Nc3ccc(F)cc3)=C(C)Nc3nc(CCCO)nn32)cc1 (stereo not drawn)
inactive: growth inhibition [1] -12.5% | growth inhibition [2] 12.8% | viability increase [3] -0.6% | viability [4] 96.6% | viability [5] 91.5% | inhibition [6] 0.87% | RAM network inhibition [7] 1.21%

Cc1nnc(SCc2ccc(Cl)cc2Cl)[nH]c1=O
inactive: growth inhibition [1] -11.1% | growth inhibition [2] 1.19% | viability increase [3] 0.05% | viability [4] 104% | viability [5] 99.1% | inhibition [6] 0.42% | RAM network inhibition [7] 4.49%

CC1(C)CC(=O)C=C(Nc2ccccc2F)C1
inactive: growth inhibition [1] -10.4% | growth inhibition [2] -10.5% | viability increase [3] -2.25% | viability [4] 111% | viability [5] 98.3% | inhibition [6] -0.01% | RAM network inhibition [7] 1.22%

Cn1c(=O)oc2cc(S(=O)(=O)NCc3ccco3)ccc21
inactive: growth inhibition [1] 2.12% | growth inhibition [2] 5.31% | viability increase [3] -4.38% | viability [4] 101% | viability [5] 93.8% | inhibition [6] 1.41% | RAM network inhibition [7] 3.2%

COc1ccc(-c2nc(CS(=O)(=O)CC(=O)Nc3ccc(Cl)cc3)c(C)o2)cc1
inactive: growth inhibition [1] -8.75% | growth inhibition [2] -7.49% | viability increase [3] -2.64% | viability [4] 48.5% | viability [5] 49.6% | inhibition [6] 2.77% | RAM network inhibition [7] 3.02%

CCCCCC(C)n1[nH]c(=O)c2c(C)cc(C)nc21 (stereo not drawn)
inactive: growth inhibition [1] -6.7% | growth inhibition [2] 17.6% | viability increase [3] -3.27% | viability [4] 97.6% | viability [5] 96.2% | inhibition [6] 0.47% | RAM network inhibition [7] 0.57%

c1ccc(-c2nnc(SCc3nc4ccccc4[nH]3)n2Cc2ccco2)nc1
inactive: growth inhibition [1] -0.44% | growth inhibition [2] 10.8% | viability increase [3] -1.33% | viability [4] 90.3% | viability [5] 91% | inhibition [6] 0.04% | RAM network inhibition [7] -0.6%

COc1cccc(NC(=O)CSc2ncnc3c2oc2ccccc23)c1
inactive: growth inhibition [1] -12.8% | growth inhibition [2] 6.07% | viability increase [3] -2.19% | viability [4] 94.2% | viability [5] 87.3% | inhibition [6] 2.46% | RAM network inhibition [7] 4.42%

CC1CCCN(Cc2nc3c(c(=O)n(C)c(=O)n3C)n2Cc2cccc3ccccc23)C1 (stereo not drawn)
inactive: growth inhibition [1] -4.69% | growth inhibition [2] -2.08% | viability increase [3] -3.36% | viability [4] 73.2% | viability [5] 80% | inhibition [6] 1.08% | RAM network inhibition [7] 0.76%

CCN(CCCNS(=O)(=O)c1ccc2c(c1)CCN2C(C)=O)c1cccc(C)c1
inactive: growth inhibition [1] -4.96% | growth inhibition [2] 9.51% | viability increase [3] -2.74% | viability [4] 75.3% | viability [5] 82.5% | inhibition [6] 0.28% | RAM network inhibition [7] 4.1%

CCc1ccc2c(c1)C(NC(C)=O)C(=O)N2CC (stereo not drawn)
inactive: growth inhibition [1] -11.8% | growth inhibition [2] -3% | viability increase [3] -0.55% | viability [4] 78.5% | viability [5] 86% | inhibition [6] 0.73% | RAM network inhibition [7] 0.8%

O=C(Cn1ncc2c(=O)oc3ccccc3c21)N1CCCN(Cc2ccccc2F)C1
inactive: growth inhibition [1] -3.74% | growth inhibition [2] 2.98% | viability increase [3] -3.74% | viability [4] 101% | viability [5] 94.1% | inhibition [6] 1.55% | RAM network inhibition [7] 1.79%

CC1CCCCN1Cc1nc2c(c(=O)n(C)c(=O)n2C)n1Cc1c(F)cccc1Cl (stereo not drawn)
inactive: growth inhibition [1] 1.95% | growth inhibition [2] -6.45% | viability increase [3] -3.05% | viability [4] 78.6% | viability [5] 79.2% | inhibition [6] 1.46% | RAM network inhibition [7] 0.66%

CCOc1cc(C2CC(=O)NC(SCC)=C2C#N)ccc1O (stereo not drawn)
inactive: growth inhibition [1] -16.8% | growth inhibition [2] -5.38% | viability increase [3] -1.97% | viability [4] 107% | viability [5] 92.6% | inhibition [6] 1.97% | RAM network inhibition [7] 0.15%

Cc1ccc(NC(=O)c2cc(NC(=O)C3CC=CCC3C(=O)O)ccc2N2CCOCC2)cc1 (stereo not drawn)
inactive: growth inhibition [1] -11.6% | growth inhibition [2] -5.87% | viability increase [3] -3.64% | viability [4] 97.3% | viability [5] 95.1% | inhibition [6] 1.23% | RAM network inhibition [7] 2.82%

COc1ccc(NC(=O)N2CCC(c3ccccc3)C2)c(OC)c1 (stereo not drawn)
inactive: growth inhibition [1] -3.06% | growth inhibition [2] 9.96% | viability increase [3] 1.59% | viability [4] 90.9% | viability [5] 90.2% | inhibition [6] 0.67% | RAM network inhibition [7] -1.49%

O=C(NCCCn1ccnc1)c1cccc(S(=O)(=O)Nc2ccccc2F)c1
inactive: growth inhibition [1] -13.9% | growth inhibition [2] -26.1% | viability increase [3] -0.61% | viability [4] 92.3% | viability [5] 92.8% | inhibition [6] 2.51% | RAM network inhibition [7] 5.99%

CCOC(=O)c1[nH]c2ccccc2c1NC(=O)c1ccc2c(c1)OCO2
inactive: growth inhibition [1] -2.92% | growth inhibition [2] -6.88% | viability increase [3] -4.72% | viability [4] 85.6% | viability [5] 85.6% | inhibition [6] 1.8% | RAM network inhibition [7] 2.88%

COCCCNC(=O)Cn1nnc(-c2ccc(NC(=O)c3ccc(F)cc3)cc2)n1
inactive: growth inhibition [1] -9.11% | growth inhibition [2] -28.5% | viability increase [3] 0.73% | viability [4] 99.7% | viability [5] 96.8% | inhibition [6] 0.705% | RAM network inhibition [7] 4.54%

CC1CSc2nnc(CCc3ccccc3)n21 (stereo not drawn)
inactive: growth inhibition [1] 2.06% | growth inhibition [2] -7.96% | viability increase [3] -2.61% | viability [4] 107% | viability [5] 89.2% | inhibition [6] 0.37% | RAM network inhibition [7] -0.11%

Reference: PubChem BioAssay
